# Results reported in ChEMBL document CHEMBL1121860, “Characterization of alpha-adrenoceptor populations. Quantitative relationships between cardiovascular effects initiated at central and peripheral alpha-adrenoceptors” (J Med Chem, 1981).
# Experiments:
# [1] = Partition coefficient (logD7.4); format: physicochemical; settings: octanol/water, pH 7.4
# Procedure, shortened: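 Octanol against 0.1 M phosphate buffer at pH 7.4 and 37 °C. Drug at about 10^-4 M in octanol-saturated buffer was shaken for 1 h with buffer-saturated octanol, then left standing 6 h. Buffer-phase drug was measured by UV at λmax before and after partitioning, with GLC or potentiometric titration used for some compounds. Apparent P' is the mean of six partition experiments.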
# [2] = target: T1, Adrenergic receptor alpha (Rattus norvegicus) (UniProt P15823+P23944+P43140+P22086+P19328+P22909); assay: Central hypotensive activity in anesthetized normotensive rats.; format: functional
# Procedure, shortened: (§1)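 Male normotensive Wistar rats (190-220 g), pentobarbitone sodium 75 mg/kg ip, ventilated, ~37 °C; iv jugular dosing, one single dose per rat, randomized; carotid arterial pressure after ≥20 min equilibration with heparin; rats with MAP <100 or >150 mmHg excluded. Maximal MAP fall as % of preinjection; pC25 = log reciprocal dose (μmol/kg) for 25% fall, from log dose-response curves; points mean of 5-6 experiments.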
# [3] = target: T1, Adrenergic receptor alpha (Rattus norvegicus); assay: Peripheral hypertensive activity in pithed normotensive rats.; format: functional
# Procedure, shortened: (§2)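 Normotensive rats under hexobarbitone sodium 150 mg/kg ip, pithed via orbit, ventilated, ~37 °C, heparinized; after 20 min equilibration, single iv jugular doses in random order, 3-4 per rat with recovery between; carotid MAP rise (mmHg). pC60 = log reciprocal dose (μmol/kg) raising MAP by 60 mmHg, from log dose-response curves; points mean of 5-6 experiments.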
# [4] = target: T1, Adrenergic receptor alpha (Rattus norvegicus); assay: Tested for central hypotensive activity in anesthetized normotensive rats at alpha adrenoceptor expressed as 25% decrease in mean arterial pressure; procedure, shortened: as §1
# [5] = target: T1, Adrenergic receptor alpha (Rattus norvegicus); assay: Tested for peripheral hypertensive activity in pithed normotensive rats at alpha adrenoceptor expressed as increase in mean arterial pressure by 60 mmHg; procedure, shortened: as §2
smiles,measurement,setting,value
Clc1cccc(Cl)c1N=C1NCCCN1,logD,[1],-0.34
CCN1CCc2nc(N)oc2CC1 [AZEPEXOLE],logD,[1],0.05
same,pC25,[2],-0.14
same,pC60,[3],-0.41
Cc1cc(C(C)(C)C)cc(C)c1CC1=NCCN1 [XYLOMETAZOLINE],logD,[1],0.4
same,pC25,[2],0.26
same,pC60,[3],1.12
Clc1cccc(Cl)c1N=C1NCCN1 [CLONIDINE],logD,[1],0.85
Clc1cccc(Cl)c1CC1=NCCN1,logD,[1],-0.53
same,pC25,[2],0.68
same,pC60,[3],1.17
CC(Oc1c(Cl)cccc1Cl)C1=NCCN1 (stereo not given) [LOFEXIDINE],logD,[1],0.73
same,pC25,[2],2.09
same,pC60,[3],1.99
Cc1cccc(C)c1NC1=NCCCS1,pC25,[2],0.62
same,pC60,[3],-0.02
Brc1cc(Br)c(N=C2NCCN2)c(Br)c1,logD,[1],2.51
same,pC60,[3],0.65
Cc1csc(Cl)c1NC1=NCCN1 [TIAMENIDINE],logD,[1],-0.17
same,pC25,[2],0.69
same,pC60,[3],1.2
Clc1cccc(Cl)c1/C=N/NC1=NCCN1,logD,[1],2.12
same,pC25,[2],0.63
same,pC60,[3],0.23
Clc1cc(Br)cc(Cl)c1N=C1NCCN1,logD,[1],2.31
same,pC25,[2],0.84
same,pC60,[3],1.22
CC[C@H]1CCC[C@@H](C)[C@@H]1NC1=NCCO1,logD,[1],1.39
same,pC25,[4],2.32
same,pC60,[5],2.11
Clc1cccc(Cl)c1NC1=NCCN1,pC25,[2],2.04
same,pC60,[3],1.78
c1cc2c(c(NC3=NCCN3)c1)CCCC2 [TRAMAZOLINE],logD,[1],-0.62
same,pC25,[2],0.55
same,pC60,[3],1.8
c1ccc2c(c1)CCCC2C1=NCCN1 (stereo not given) [TETRAHYDROZOLINE],logD,[1],-0.9
same,pC25,[2],-0.16
same,pC60,[3],0.9
FC(F)(F)c1cc(Br)cc(Br)c1NC1=NCCN1,logD,[1],2.8
same,pC60,[3],-0.26
Clc1cccc(Cl)c1SC1=NCCN1,logD,[1],1.36
same,pC25,[2],0.88
same,pC60,[3],1.24
Clc1cccc(Cl)c1C1=CN2CCN=C2S1,logD,[1],2.02
same,pC25,[2],2.77
same,pC60,[3],2.4
Cc1cccc(C)c1/N=C1/NCCO1,logD,[1],1.28
same,pC25,[4],1.96
same,pC60,[5],1.51
c1ccc2c(CC3=NCCN3)cccc2c1 [NAPHAZOLINE],logD,[1],-0.52
same,pC25,[2],0.95
same,pC60,[3],1.83
Brc1c(NC2=NCCN2)ccc2nccnc12 [BRIMONIDINE],logD,[1],0.31
same,pC25,[2],1.55
same,pC60,[3],1.56
Clc1cccc(Cl)c1NC1=NCCCN1,pC60,[3],-0.79
C=CCN1CCc2nc(N)sc2CC1 [TALIPEXOLE],logD,[1],1.09
same,pC25,[2],1.43
same,pC60,[3],0.69
Cc1cccc(C)c1N=C1NCCCS1 [XYLAZINE],logD,[1],1.34
